# Activity calls are given as the source filed them. No cut-off for these calls is given here.
# What was measured:
# [1] = Inhibition of PBP2 in penicillin-resistant Enterococcus faecium D63r membranes assessed as inhibition of fluorescent ampicillin binding after 20 mins at 37 degC
# In short: (§1)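 Competition assay on purified membrane preparations (300 μg protein). Membranes preincubated 20 min at 37°C with increasing β-lactam concentrations, then 1 h at 37°C with saturating 25 μM fluorescent ampicillin. Proteins resolved by SDS-PAGE and fluorography. IC50 is the concentration inhibiting 50% of fluorescent ampicillin labelling relative to a drug-free control.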
# [2] = Inhibition of PBP5 in penicillin-resistant Enterococcus faecium D63r membranes assessed as inhibition of fluorescent ampicillin binding after 20 mins at 37 degC; in short: as §1
# [3] = Inhibition of PBP6 in penicillin-resistant Enterococcus faecium D63r membranes assessed as inhibition of fluorescent ampicillin binding after 20 mins at 37 degC; in short: as §1
# Enterococcus faecium [4] = assay: Antimicrobial activity against penicillin-resistant Enterococcus faecium D63r by microdilution method; assay type: functional
# [5] = Inhibition of PBP3 in penicillin-resistant Enterococcus faecium D63r membranes assessed as inhibition of fluorescent ampicillin binding after 20 mins at 37 degC; in short: as §1
# [6] = Inhibition of PBP1 in penicillin-resistant Enterococcus faecium D63r membranes assessed as inhibition of fluorescent ampicillin binding after 20 mins at 37 degC; in short: as §1
# [7] = Inhibition of PBP4 in penicillin-resistant Enterococcus faecium D63r membranes assessed as inhibition of fluorescent ampicillin binding after 20 mins at 37 degC; in short: as §1
# Enterococcus faecium [8] = assay: Antimicrobial activity against Enterococcus faecium D63 assessed as bacterial killing at 4 times MIC by time kill curve method; assay type: functional, organism-based
# In short: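 Survivors counted at 0, 4 and 24 h of incubation at 37°C by plating serial dilutions (at least 10-fold, to limit carryover).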
# Enterococcus faecium [9] = assay: Inhibition of Enterococcus faecium low-affinity PBP5fm assessed as rate constant for enzyme acylation by spectrophotometry
# In short: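 Soluble PBP 5fm (N-terminal membrane anchor removed), overproduced and purified without molecular sieve step. β-lactam ring opening followed at 319 nm, 30°C, 10 mM phosphate pH 7.0, 10 μM enzyme, across drug concentrations. Pseudo-first-order ka fitted from absorbance traces. k+2/K taken from slope of ka versus concentration.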
# [10] = Inhibition of PBP3 in wild type Enterococcus faecium D63 membranes assessed as inhibition of fluorescent ampicillin binding after 20 mins at 37 degC
# Enterococcus faecium [11] = assay: Antimicrobial activity against Enterococcus faecium D63 by microdilution method; assay type: functional
# [12] = Inhibition of PBP1 in wild type Enterococcus faecium D63 membranes assessed as inhibition of fluorescent ampicillin binding after 20 mins at 37 degC
# [13] = Inhibition of PBP6 in wild type Enterococcus faecium D63 membranes assessed as inhibition of fluorescent ampicillin binding after 20 mins at 37 degC; in short: as §1
# Enterococcus faecium [14] = assay: Antimicrobial activity against penicillin-resistant Enterococcus faecium D63r assessed as bacterial killing at 4 times MIC by time kill curve method; assay type: functional, organism-based
# [15] = Inhibition of PBP5 in wild type Enterococcus faecium D63 membranes assessed as inhibition of fluorescent ampicillin binding after 20 mins at 37 degC; in short: as §1
# [16] = Inhibition of PBP2 in wild type Enterococcus faecium D63 membranes assessed as inhibition of fluorescent ampicillin binding after 20 mins at 37 degC; in short: as §1
# [17] = Inhibition of PBP4 in wild type Enterococcus faecium D63 membranes assessed as inhibition of fluorescent ampicillin binding after 20 mins at 37 degC
# Staphylococcus aureus = assay: Inhibition of Staphylococcus aureus PBP2a assessed as rate constant for enzyme acylation by spectrophotometry
SMILES,IC50 [1] [µg/mL],IC50 [2] [µg/mL],IC50 [3] [µg/mL],MIC (Enterococcus faecium [4]) [µg/mL],IC50 [5] [µg/mL],IC50 [6] [µg/mL],IC50 [7] [µg/mL],inhibition (Enterococcus faecium [8]),INH (Enterococcus faecium [9]) [M⁻¹ s⁻¹],IC50 [10] [µg/mL],MIC (Enterococcus faecium [11]) [µg/mL],IC50 [12] [µg/mL],IC50 [13] [µg/mL],inhibition (Enterococcus faecium [14]),IC50 [15] [µg/mL],IC50 [16] [µg/mL],IC50 [17] [µg/mL],INH (Staphylococcus aureus) [M⁻¹ s⁻¹]
CO/N=C(\C(=O)N[C@@H]1C(=O)N2C(C(=O)[O-])=C(C[N+]3(C)CCCC3)CS[C@H]12)c1csc(N)n1,0.6,> 200,> 50,> 100,0.5,1.7,> 200,–,–,–,–,–,–,–,–,–,–,–
CC1(C)S[C@@H]2[C@H](NC(=O)Cc3ccccc3)C(=O)N2[C@H]1C(=O)O [PENICILLIN G],0.06,55,2,70,0.6,1.6,8,Active,15,1.3,5,0.9,1.5,Active,75,0.1,10,–
Nc1nc(/C(=N/O)C(=O)N[C@@H]2C(=O)N3C(C(=O)O)=C(/C=C4\CCN([C@@H]5CCNC5)C4=O)CS[C@H]23)ns1 [CEFTOBIPROLE],0.2,1,–,8,0.5,0.7,1.8,Active,110,0.6,2,0.6,> 16,Active,0.7,0.2,1.5,8900
CC1(C)S[C@@H]2[C@H](NC(=O)[C@H](N)c3ccccc3)C(=O)N2[C@H]1C(=O)O [AMPICILLIN],–,–,–,125,–,–,–,–,–,–,15,–,–,–,–,–,–,–
CC(C)(O/N=C(\C(=O)N[C@@H]1C(=O)N2C(C(=O)[O-])=C(C[n+]3ccccc3)CS[C@H]12)c1csc(N)n1)C(=O)O [CEFTAZIDIME],0.5,> 200,> 50,> 100,0.04,0.9,> 200,–,–,–,–,–,–,–,–,–,–,–

# From ChEMBL document CHEMBL1240353 (Antimicrob Agents Chemother, 2010)
